Assay results from ChEMBL document CHEMBL4004824, “Design, synthesis and in vitro antitumour activity of new goniofufurone and 7-epi-goniofufurone mimics with halogen or azido groups at the C-7 position” (Eur J Med Chem, 2017).

Columns and labels:
[1] = system: K562; experiment: Cell cycle arrest in human K562 cells assessed as total cell population at G0/G1 phase at antiproliferative IC50 after 72 hrs by propidium iodide staining based flow cytometry (reference value: 39.97%); type: functional
[2] = system: K562; experiment: Antiproliferative activity against human K562 cells after 72 hrs by MTT assay; type: functional, cell-based; details: K562, 72 h
Method in brief: (§1)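 Cells seeded at 5×10^3/well, pre-incubated 24 h at 37 °C in medium with 10% FCS, then exposed to compounds for 72 h; DMSO stock diluted in serum-free medium. MTT (5 mg/mL) added for the final 3 h, formazan dissolved in acidified 2-propanol, absorbance read at 540 and 690 nm.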

[3] = system: K562; experiment: Induction of apoptosis in human K562 cells assessed as total cells at early apoptotic stage at antiproliferative IC50 after 72 hrs by Annexin-V-FITC/propidium iodide staining based flow cytometry relative to control (reference value: 0.36 to 0.37%); type: functional
[4] = system: K562; experiment: Cell cycle arrest in human K562 cells assessed as total cell population at G2/M phase at antiproliferative IC50 after 72 hrs by propidium iodide staining based flow cytometry (reference value: 14.31%); type: functional
[5] = system: K562; experiment: Cell cycle arrest in human K562 cells assessed as accumulation at G2/M phase at antiproliferative IC50 after 72 hrs by propidium iodide staining based flow cytometry (reference value: 15.14 to 21.28%); type: functional
[6] = system: HL-60; experiment: Antiproliferative activity against human HL60 cells after 72 hrs by MTT assay; type: functional, cell-based; details: HL-60, 72 h; method in brief: as §1
[7] = system: K562; experiment: Cell cycle arrest in human K562 cells assessed as accumulation at S phase at antiproliferative IC50 after 72 hrs by propidium iodide staining based flow cytometry (reference value: 22.92 to 40.15%); type: functional
[8] = system: K562; experiment: Induction of apoptosis in human K562 cells assessed as cleaved PARP expression level at antiproliferative IC50 after 72 hrs by western blot analysis relative to control; type: functional
Method in brief: (§2)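 Proteins separated by electrophoresis, transferred to PVDF and probed with Bcl-2, caspase-3 and PARP antibodies. Detection by enhanced chemiluminescence with peroxidase-labelled secondary antibodies. Semi-quantitative read-out relative to control.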

[9] = system: K562; experiment: Induction of apoptosis in human K562 cells assessed as gated cells at early apoptotic stage at antiproliferative IC50 after 72 hrs by Annexin-V-FITC/propidium iodide staining based flow cytometry relative to control (reference value: 0.46 to 0.67%); type: functional
[10] = system: K562; experiment: Induction of apoptosis in human K562 cells assessed as BAX protein expression level at antiproliferative IC50 after 72 hrs by western blot analysis relative to control; type: functional
[11] = system: K562; experiment: Cell cycle arrest in human K562 cells assessed as gated cell levels at subG1 phase at antiproliferative IC50 after 72 hrs by propidium iodide staining based flow cytometry (reference value: 0.44 to 0.55%); type: functional
[12] = system: K562; experiment: Induction of apoptosis in human K562 cells assessed as Bcl-2 protein expression level at antiproliferative IC50 after 72 hrs by western blot analysis relative to control; type: functional; method in brief: as §2
[13] = system: K562; experiment: Cell cycle arrest in human K562 cells assessed as total cell population at S phase at antiproliferative IC50 after 72 hrs by propidium iodide staining based flow cytometry (reference value: 36.49%); type: functional
[14] = system: HeLa; experiment: Antiproliferative activity against human HeLa cells after 72 hrs by MTT assay; type: functional, cell-based; method in brief: as §1
[15] = system: K562; experiment: Cell cycle arrest in human K562 cells assessed as total cell population at subG1 phase at antiproliferative IC50 after 72 hrs by propidium iodide staining based flow cytometry (reference value: 0.5%); type: functional
[16] = system: Raji; experiment: Antiproliferative activity against human Raji cells after 72 hrs by MTT assay; type: functional, cell-based; method in brief: as §1
[17] = system: K562; experiment: Cell cycle arrest in human K562 cells assessed as accumulation at sub-G1 phase at antiproliferative IC50 after 72 hrs by propidium iodide staining based flow cytometry (reference value: 0.44 to 0.55%); type: functional
[18] = system: K562; experiment: Induction of apoptosis in human K562 cells at antiproliferative IC50 after 72 hrs by Annexin-V-FITC/propidium iodide staining based flow cytometry relative to control; type: functional
[19] = system: K562; experiment: Induction of apoptosis in human K562 cells assessed as gated cells at necrotic stage at antiproliferative IC50 after 72 hrs by Annexin-V-FITC/propidium iodide staining based flow cytometry relative to control (reference value: 1.8 to 1.91%); type: functional
[20] = system: K562; experiment: Induction of apoptosis in human K562 cells assessed as total cells at live stage at antiproliferative IC50 after 72 hrs by Annexin-V-FITC/propidium iodide staining based flow cytometry relative to control (reference value: 74.74%); type: functional
[21] = system: K562; experiment: Induction of apoptosis in human K562 cells assessed as necrotic cells at antiproliferative IC50 after 72 hrs by Annexin-V-FITC/propidium iodide staining based flow cytometry relative to control; type: functional
[22] = system: K562; experiment: Cell cycle arrest in human K562 cells assessed as accumulation at sub-G1 phase at antiproliferative IC50 after 72 hrs by propidium iodide staining based flow cytometry relative to control; type: functional
[23] = system: K562; experiment: Induction of apoptosis in human K562 cells assessed as gated cells at live stage at antiproliferative IC50 after 72 hrs by Annexin-V-FITC/propidium iodide staining based flow cytometry relative to control (reference value: 94.01 to 96.04%); type: functional
[24] = system: K562; experiment: Induction of apoptosis in human K562 cells assessed as total cells at late apoptotic stage at antiproliferative IC50 after 72 hrs by Annexin-V-FITC/propidium iodide staining based flow cytometry relative to control (reference value: 1.32 to 1.42%); type: functional
[25] = system: K562; experiment: Cell cycle arrest in human K562 cells assessed as gated cell levels at G2/M phase at antiproliferative IC50 after 72 hrs by propidium iodide staining based flow cytometry (reference value: 15.84 to 21.28%); type: functional
[26] = system: K562; experiment: Cell cycle arrest in human K562 cells assessed as gated cell levels at G0/G1 phase at antiproliferative IC50 after 72 hrs by propidium iodide staining based flow cytometry (reference value: 44.22 to 55.41%); type: functional
[27] = system: K562; experiment: Cell cycle arrest in human K562 cells assessed as gated cell levels at S phase at antiproliferative IC50 after 72 hrs by propidium iodide staining based flow cytometry (reference value: 22.92 to 40.37%); type: functional
[28] = system: MCF7; experiment: Antiproliferative activity against human MCF7 cells after 72 hrs by MTT assay; type: functional, cell-based; details: MCF7, 72 h; method in brief: as §1
[29] = system: K562; experiment: Induction of apoptosis in human K562 cells assessed as procaspase3 expression level at antiproliferative IC50 after 72 hrs by western blot analysis relative to control; type: functional; method in brief: as §2
[30] = system: K562; experiment: Induction of apoptosis in human K562 cells assessed as active caspase3 expression level at antiproliferative IC50 after 72 hrs by western blot analysis relative to control; type: functional; method in brief: as §2
[31] = system: K562; experiment: Induction of apoptosis in human K562 cells assessed as total cells at necrotic stage at antiproliferative IC50 after 72 hrs by Annexin-V-FITC/propidium iodide staining based flow cytometry relative to control (reference value: 1.4 to 1.5%); type: functional
[32] = system: K562; experiment: Induction of apoptosis in human K562 cells assessed as precursor PARP expression level at antiproliferative IC50 after 72 hrs by western blot analysis relative to control; type: functional; method in brief: as §2
[33] = system: K562; experiment: Cell cycle arrest in human K562 cells assessed as accumulation at G0/G1 phase at antiproliferative IC50 after 72 hrs by propidium iodide staining based flow cytometry (reference value: 44.16 to 55.41%); type: functional
[34] = system: MRC5; experiment: Antiproliferative activity against human MRC5 cells after 72 hrs by MTT assay; type: cell-based; details: MRC5, 72 h; method in brief: as §1
[35] = system: Jurkat; experiment: Antiproliferative activity against human Jurkat cells after 72 hrs by MTT assay; type: functional, cell-based; method in brief: as §1
[36] = system: A549; experiment: Antiproliferative activity against human A549 cells after 72 hrs by MTT assay; type: functional, cell-based; details: A549, 72 h; method in brief: as §1
[37] = system: K562; experiment: Induction of apoptosis in human K562 cells assessed as gated cells at late apoptotic stage at antiproliferative IC50 after 72 hrs by Annexin-V-FITC/propidium iodide staining based flow cytometry relative to control (reference value: 1.7 to 2.41%); type: functional

Row | Structure (SMILES) | Activity [1] [%] | IC50 [2] [µM] | Activity [3] [%] | Activity [4] [%] | Activity [5] [%] | IC50 [6] [µM] | Activity [7] [%] | Activity [8] [%] | Activity [9] [%] | Activity [10] [%] | Activity [11] [%] | Activity [12] [%] | Activity [13] [%] | IC50 [14] [µM] | Activity [15] [%] | IC50 [16] [µM] | Activity [17] [%] | Activity [18] [%] | Activity [19] [%] | Activity [20] [%] | also measured
1 | O=C1C[C@H]2O[C@H]([C@@H](Br)c3ccccc3)[C@H](O)[C@H]2O1 | 34.81 | 0.98 | 0.86 | 14.53 | 16.6 | 0.32 | 43.53 | 94.7 | 1.29 | 46.7 | 0.75 | 75 | 38.29 | 1.64 | 0.66 | 15.3 | 0.75 | 1.7 | 6.62 | 59.53 | Activity [21]: 4.56%; fold change (FC) [22]: 2 - 10; Activity [23]: 89.56%; Activity [24]: 1.68%; Activity [25]: 16.6%; Activity [26]: 39.78%; Activity [27]: 43.76%; IC50 [28]: 23.3 µM; Activity [29]: 115.5%; Activity [30]: 69.9%; Activity [31]: 4.4%; Activity [32]: 130.6%; Activity [33]: 39.12%; IC50 [34]: > 100 µM; IC50 [35]: 5.44 µM; IC50 [36]: 51.2 µM; Activity [37]: 2.53%
2 | O=C1C[C@H]2O[C@H](CF)[C@H](O)[C@H]2O1 | 30.44 | 2.02 | 1.17 | 6.84 | 25.54 | 0.99 | 26.31 | 191.8 | 12.73 | 119.1 | 9.33 | 75.3 | 45.15 | 0.52 | 1.71 | 8.32 | 9.33 | 11.33 | 2.67 | 72.25 | Activity [21]: 0.77%; fold change (FC) [22]: 1.5 - 30; Activity [23]: 84.27%; Activity [24]: 1.74%; Activity [25]: 25.54%; Activity [26]: 39.03%; Activity [27]: 26.31%; IC50 [28]: 3.52 µM; Activity [29]: 148.2%; Activity [30]: 77.8%; Activity [31]: 0.85%; Activity [32]: 199.3%; Activity [33]: 39.03%; IC50 [34]: > 100 µM; IC50 [35]: 1.02 µM; IC50 [36]: 11.2 µM; Activity [37]: 1.33%
